Yeast life ext: yeast lifespan extension; S. cerevisiae growth with nicotinamide, OD615; deaD strain in restrictive glucose medium; inhibition of the nicotinamide effect, % at 10 µM; hit rate 0.68% among 130,000; AID 775;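 active = inhibition above a set limit, placed 3 SD over the median of all compounds, cut at about 26% in these data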
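Test system – modified budding yeast, DeaD strain · Compound – single dose 10 µM compound, 0.25% DMSO · Times – culture preincubation 4 h, compound exposure 48 h, both 30 °C · Detection – optical density (absorbance) at 615 nm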
RAM network inh: inhibitors of the yeast RAM network | AID 868 | inhibition, % at 50 µM | hit rate 1.8% among 190,000 | S. cerevisiae dse1pr::URA3 reporter, 5-FOA growth OD615, 2 d; analog-sensitive cbk1-as2 kinase mutant strain;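 active = inhibition above a set limit, 3 SD over mean compound inhibition, cut at about 8.4% in these data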;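 also: inhibition rescues growth on 5-FOA so higher OD means more RAM inhibition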
Measles CPE: protection of cells from measles virus; hit rate 1.5% among 140,000; protection (pct of control), % at 4 µM; AID 841; Measles virus-infected cells, CPE protection, absorbance; in the data active = protection mostly above about 24%, no sharp cut-off; inactive = mostly below about 26%
Yeast growth inh: yeast BB579 growth reduction in restrictive medium. S. cerevisiae BB579 growth, OD615, 48 h. inhibition, % at 10 µM. hit rate 0.51% among 140,000. AID 804;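 active = inhibition above a set limit, 3 SD over the mean compound inhibition, cut at about 44% in these data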
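Test system: DeaD yeast strain BB579 / Buffer or medium: restrictive glucose-based CSMM-D medium / Doses: single 10 µM dose / Schedule: 4 h cell preincubation, 48 h compound exposure, 30 °C humidified / Technique: culture absorbance at 615 nm / Controls: amphotericin B positive control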
INS promoter inh: TRM-6 insulin promoter activity inhibition; hit rate 0.9% among 130,000; inhibition, % at 2 µM; TRM-6 cells, insulin promoter-eGFP reporter, imaging; reporter expression induced with tamoxifen; AID 1273;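 active = inhibition above the mean plus 3 SD, with well images judged a real hit on visual review, cut at about 60% in these data, passing the limit was not always enough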
Mdm2 ligase inh: inhibitors of human Mdm2 E3 ubiquitin ligase; cell-based MDM2 ubiquitination luciferase reporter, 2 h; 0 = plate control, 100 = twice control, blank-subtracted; signal enhancement, % at 5 µM; hit rate 0.11% among 210,000;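 active = signal enhancement of 30% or more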;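 also: luminescence tracks abundance of the self-degrading MDM2-luciferase fusion protein; higher signal means inhibition of MDM2 E3 ligase activity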
Target sequence (Q00987 whole entry, looked up, the tested form may be a part): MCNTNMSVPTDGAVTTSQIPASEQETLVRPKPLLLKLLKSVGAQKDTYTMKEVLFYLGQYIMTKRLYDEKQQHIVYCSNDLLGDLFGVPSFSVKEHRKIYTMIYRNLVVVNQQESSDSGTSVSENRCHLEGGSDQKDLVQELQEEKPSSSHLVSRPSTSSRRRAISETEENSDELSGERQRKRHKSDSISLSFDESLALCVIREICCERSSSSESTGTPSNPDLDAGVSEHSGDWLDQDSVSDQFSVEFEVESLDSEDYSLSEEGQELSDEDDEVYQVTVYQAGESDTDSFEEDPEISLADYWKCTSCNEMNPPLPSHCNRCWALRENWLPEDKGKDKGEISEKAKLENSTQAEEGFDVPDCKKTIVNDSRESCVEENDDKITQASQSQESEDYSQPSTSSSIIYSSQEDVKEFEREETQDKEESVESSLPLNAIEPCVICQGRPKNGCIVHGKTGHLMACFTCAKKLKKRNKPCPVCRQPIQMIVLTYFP
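Timing – 2 h compound exposure at 37 °C · Assay system – mammalian cells stably expressing self-ubiquitinating, self-degrading MDM2 E3–luciferase fusion · Amount – 2000 cells seeded into each well · Measure – % luminescence enhancement versus blank-corrected plate control mean · Measured by – SteadyLite luminescence, 15 min reagent step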
Hits are given with their value. This is a sample that favours compounds with a hit; in the whole collection about 4% have one here.

Results for CC1=C(C(=O)OCc2ccccc2)C(c2ccccc2)NC(=O)N1CCCCCC(=O)O (stereo not given) ?
Yeast life ext: inactive; RAM network inh: 10; Measles CPE: inactive; Yeast growth inh: inactive; INS promoter inh: inactive

Results for CCOc1ccccc1NC(=S)/C(=C(\[O-])c1ccc2c(c1)OCCO2)[n+]1ccc(CC)cc1 ?
Yeast life ext: inactive; RAM network inh: inactive; Measles CPE: 28.3; Yeast growth inh: inactive; Mdm2 ligase inh: inactive

Results for CC(C)CC(=O)NC(NCC1CCCO1)C(Cl)(Cl)Cl (stereo not given) ?
Yeast life ext: inactive; RAM network inh: inactive; Measles CPE: inactive; Yeast growth inh: inactive; INS promoter inh: inactive; Mdm2 ligase inh: inactive

What do the screens show for `Cn1c(=O)cc(C(=O)N/N=C/c2ccc(F)cc2)[nH]c1=O`?
Mdm2 ligase inh: inactive

What do the screens show for `O=C(Nc1ccccc1N1CCCCC1)c1ccc(-c2cccc(Cl)c2)o1`?
Yeast life ext: inactive; RAM network inh: 9.5; Measles CPE: inactive; Yeast growth inh: inactive; INS promoter inh: inactive; Mdm2 ligase inh: inactive

What do the screens show for `CN1C(=O)c2ccccc2Sc2ccc(NC(=O)N3CCCC3)cc21`?
Yeast life ext: inactive; RAM network inh: inactive; Measles CPE: inactive; Yeast growth inh: inactive; INS promoter inh: inactive; Mdm2 ligase inh: inactive

Results for O=C(O)c1cc2ccc3ccccc3c2oc1=O ?
RAM network inh: inactive; Measles CPE: inactive; Yeast growth inh: 64; INS promoter inh: inactive; Mdm2 ligase inh: inactive

Results for CC1(C)C2C/C(=N\O)C(C)(/[N+]([O-])=C/c3cccc([N+](=O)[O-])c3)CC21 (stereo not given) ?
RAM network inh: inactive; Mdm2 ligase inh: inactive

How did CC1(C)NC(=O)N(CC(=O)OCC(=O)Nc2cc(S(=O)(=O)N3CCCCCC3)ccc2Cl)C1=O do in these assays?
Yeast life ext: inactive; RAM network inh: inactive; Measles CPE: inactive; Yeast growth inh: inactive; Mdm2 ligase inh: inactive

What do the screens show for `Cc1ccccc1OC(=O)n1c(=S)oc2cc(Cl)ccc21`?
Yeast life ext: 80; RAM network inh: inactive; Measles CPE: inactive; Yeast growth inh: inactive; INS promoter inh: inactive; Mdm2 ligase inh: inactive

What do the screens show for `CC1=NN(c2ccccc2)C(=O)/C1=C/C=C/C=C/N(C)C`?
RAM network inh: inactive; INS promoter inh: inactive; Mdm2 ligase inh: inactive

Results for COC(=O)C1=C(C)NC(=O)C1(NC(=O)CN1CCCC1=O)C(F)(F)F (stereo not given) ?
Yeast life ext: inactive; RAM network inh: inactive; Measles CPE: 40.8; Yeast growth inh: inactive; INS promoter inh: inactive; Mdm2 ligase inh: inactive

Results for COc1cc(/C=C(/C#N)c2ccc(F)cc2)ccc1Oc1ccc([N+](=O)[O-])cn1 ?
Yeast life ext: inactive; RAM network inh: inactive; Measles CPE: inactive; Yeast growth inh: inactive; INS promoter inh: inactive

What do the screens show for `Cc1cc(SCC(=O)Nc2cccc(S(N)(=O)=O)c2)c(C)cc1Br`?
RAM network inh: inactive

What do the screens show for `CNC(=S)NNC(=O)c1noc(C)c1C(=O)N1CCN(C(c2ccccc2)c2ccccc2)CC1`?
RAM network inh: inactive; INS promoter inh: inactive; Mdm2 ligase inh: inactive

Results for COc1ccc(OC)c(C(=O)CSc2nnc(-c3ccc(OC)c(OC)c3)o2)c1 ?
Yeast life ext: inactive; RAM network inh: 10.1; Measles CPE: inactive; Yeast growth inh: inactive; INS promoter inh: inactive; Mdm2 ligase inh: inactive

How did NC(=O)C1CCN(C(=O)CC2(CC(=O)O)CCCCC2)CC1 do in these assays?
RAM network inh: inactive; INS promoter inh: inactive; Mdm2 ligase inh: inactive

How did Cc1nnc(SCc2ccc(F)cc2)s1 do in these assays?
Yeast life ext: inactive; RAM network inh: inactive; Measles CPE: inactive; Yeast growth inh: inactive; INS promoter inh: inactive; Mdm2 ligase inh: inactive

What do the screens show for `COc1ccc(Br)cc1/C=N/NC(=O)CN1CCN(Cc2ccccc2)CC1`?
Mdm2 ligase inh: inactive

Results for COc1cc(NC(c2ccccc2)c2ccccc2)cc(OC)c1OC ?
RAM network inh: 8.4; Mdm2 ligase inh: inactive

Results for CC1CCN(c2nnc(N3CCC(C)CC3)c3ccccc23)CC1 ?
RAM network inh: inactive; Mdm2 ligase inh: inactive

What do the screens show for `O=C(Nc1ccc(-c2nc3ccccc3[nH]2)cc1)c1ccco1`?
Yeast life ext: inactive; RAM network inh: 9.5; Measles CPE: inactive; Yeast growth inh: inactive; Mdm2 ligase inh: inactive

Source: PubChem (several laboratories)
